PMC2413043 (The Journal of Experimental Medicine, 2008)
“Also recorded” adds a separate entry of the source.

Assays:
TNF-α, IL-6, and IL-1β = assay: Inflammatory cytokine RNA levels by Northern blotting in RAW cells; type: cell-based, mouse; conditions: RAW cells treated with LPS and TSA 4 h
Outline: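 RAW 264.7 cells (DME, 10% FBS) treated with LPS and TSA for 4 h. Total RNA was isolated with TRIZOL and analysed by Northern blotting with probes for TNF-α, IL-1β and IL-6, with GAPDH as loading control.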

JNK1/2 = assay: Phosphorylation of JNK1/2 by immunoblot in RAW cells; type: cell-based, mouse; conditions: RAW cells pretreated 30 ng/ml TSA 1 h, 100 ng/ml LPS 30 min
Outline: (§1)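 RAW 264.7 cells (DME, 10% FBS) pretreated with TSA 30 ng/ml for 1 h, then LPS 100 ng/ml for 30 min. Whole-cell lysates were immunoblotted with antibodies to phosphorylated and total forms of the MAPK in question.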

MKK3/6 = assay: Phosphorylation of MKK3/6 by immunoblot in RAW cells; type: cell-based, mouse; conditions: TSA 30 ng/ml 1 h and/or LPS 100 ng/ml 30 min
Outline: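 RAW 264.7 cells grown in DME with 10% FBS were pretreated with TSA 30 ng/ml for 1 h, then given LPS 100 ng/ml for 30 min. Lysates were immunoblotted with phospho-specific antibodies to MAPK cascade members (phospho-MKK3/6, phospho-Elk-1).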

MKP-1 and p300 = assay: MKP-1 interaction with p300 by co-immunoprecipitation in RAW cells; type: cell-based, mouse; conditions: RAW cells treated with TSA; IP p300, blot MKP-1
TNF-α and IL-1β = assay: Liver TNF-α and IL-1β mRNA by RT-PCR; type: in vivo, mouse; conditions: liver 4 h after LPS, two representative mice
Outline: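 Mice were dosed with TSA each day from day −2 and challenged with LPS on day 0. Liver RNA was harvested 4 h after LPS. RT-PCR was run for TNF-α and IL-1β, or for COX-2 and CXCL2, with two mice per group.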

NOS2 [1] = assay: Liver NOS2 protein by immunoblot; type: in vivo, mouse; conditions: TSA pretreatment 4 h, LPS 16 h
Outline: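 Mice were pretreated with increasing amounts of TSA for 4 h, then given LPS for 16 h. Liver was harvested and its lysate immunoblotted for NOS2, with MEK1 as the loading control.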

MKP-1-ERα and p38 = assay: MKP-1-ERα/p38 interaction by co-immunoprecipitation in HeLa cells; type: cell-based; conditions: 4-HT, LPS and TSA 1 h
IL-1β [2] = assay: IL-1β in media of primary macrophages by ELISA; type: cell-based, mouse; conditions: TSA and LPS, 4 h, n = 2 ± SD
Outline: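 Primary peritoneal macrophages collected by PBS lavage from resting WT or MKP-1−/− mice, not thioglycolate-elicited; the mice were on a C57BL/6J background. Cells stimulated with TSA, LPS or both. After 4 h, TNF-α and IL-1β in the media were measured by ELISA; n = 2, mean ± SD.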

MKP-1 [3] = assay: MKP-1 acetylation in mouse liver by immunoprecipitation; type: in vivo; conditions: TSA pretreatment 4 h, LPS 16 h; IP MKP-1, blot Ac-Lys
Outline: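 Mice pretreated with TSA for 4 h, then given LPS for 16 h. Liver lysates were immunoprecipitated with anti-MKP-1 and immunoblotted with anti-acetyl-lysine or anti-MKP-1.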

WT mice = assay: LPS-induced mortality in WT mice; type: in vivo, mouse; conditions: Fig. S4 B
MKP-1 [4] = assay: MKP-1 expression in RAW cells by immunoblot; type: cell-based, mouse; conditions: LPS and TSA 1 h
NOS2 [5] = assay: NOS2 expression in RAW cells with MKP-1 siRNA or control siRNA; type: cell-based, mouse; conditions: LPS and TSA
Outline: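 RAW 264.7 cells were stably transfected with vectors encoding siRNA hairpins against MKP-1 nucleotides 67–85 or 743–761, or with a control hairpin. Knockdown in the isolated clones was confirmed by MKP-1 immunoblot. Clones were treated with LPS and TSA, and lysates were immunoblotted for NOS2 and MAPK family members.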

mouse liver = assay: LPS-induced liver inflammation, histology; type: in vivo; conditions: hematoxylin and eosin
Outline: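 Mice received saline (control) or TSA i.p. each day from day −2, then an i.p. LPS injection on day 0. Livers were harvested 2 h or 2 d after LPS, sectioned and stained with hematoxylin and eosin to assess leukocyte infiltration, edema and necrosis.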

IL-1β [6] = assay: Serum IL-1β by ELISA in LPS-treated mice; type: in vivo, mouse; conditions: TSA daily from day −2, LPS day 0, serum 2 h after LPS, n = 2 ± SD
MKP-1 KO mice = assay: LPS-induced mortality in MKP-1 KO mice; type: in vivo, mouse; conditions: LPS 20 mg/kg; n = 5; P = 0.17 LPS vs. LPS with TSA
ERK1/2 = assay: Phosphorylation of ERK1/2 by immunoblot in RAW cells; type: cell-based, mouse; conditions: RAW cells pretreated 30 ng/ml TSA 1 h, 100 ng/ml LPS 30 min
Outline: as §1

COX-2 and CXCL2 = COX-2 and CXCL2 expression by RT-PCR in RAW cells; type: cell-based, mouse; conditions: LPS and TSA, Fig. 1 H and Fig. S1
Outline: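 RAW 264.7 cells grown in DME with 10% FBS and penicillin/streptomycin. Cells exposed to LPS, TSA or both for 4 h, then assessed for COX-2 and CXCL2 expression by RT-PCR.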

p38 [7] = assay: Phospho-p38 in MEFs from MKP-1 heterozygous or KO mice; type: cell-based, mouse; conditions: LPS and TSA 30 min
Outline: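 Embryonic fibroblasts from MKP-1+/− or MKP-1−/− mice, grown in DME with 10% FBS, were treated with LPS and TSA for 30 min. Lysates were immunoblotted for phospho-p38 and total p38.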

p38 [8] = assay: Phospho-p38 in primary peritoneal macrophages; type: cell-based, mouse; conditions: LPS, TSA or both
Outline: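 Resident (non-thioglycolate-elicited) peritoneal macrophages were collected by PBS lavage from WT and MKP-1−/− mice. Cells were stimulated with LPS, TSA or both, and lysates were immunoblotted for total and phospho-p38.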

phospho-ERK1 = type: cell-based; conditions: MKP-1 immunoprecipitated from RAW cells treated with LPS and TSA 4 h
Outline: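 RAW 264.7 cells grown in DME with 10% FBS were treated with LPS plus TSA, or with control, for 4 h. Endogenous MKP-1 was immunoprecipitated from the lysates and incubated with recombinant phospho-p38 or phospho-ERK1. Remaining phosphorylation was detected by immunoblotting with phospho-p38 or phospho-ERK antibodies. The amount of phospho-substrate added was shown as an input lane.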

## CC(/C=C/C(=O)NO)=C\[C@@H](C)C(=O)c1ccc(N(C)C)cc1 [TSA, trichostatin A]
TNF-α, IL-6, and IL-1β
  expression of IL-1β: inhibits
  expression of IL-6: inhibits
  expression of TNF-α: inhibits
JNK1/2
  LPS-induced phosphorylation of JNK1/2: not JNK1/2
MKK3/6
  phosphorylation of MKK3/6: does not affect phosphorylation of the upstream MAPKK MKK3/6
MKP-1 and p300
  MKP-1 association with p300: MKP-1 associates with p300 in TSA-treated macrophages
TNF-α and IL-1β
  LPS-induced IL-1β mRNA in liver: decreases
  LPS-induced TNF-α mRNA in liver: decreases
NOS2 [1]
  NOS2 steady-state protein levels in liver: decreases NOS2 steady-state protein levels in liver
MKP-1-ERα and p38; MKP-1(K57R)-ERα
  interaction between mutant MKP-1(K57R) and p38: not able to affect the interaction between mutant MKP-1(K57R) and p38
MKP-1-ERα and p38; MKP-1(WT)-ERα
  interaction between MKP-1(WT) and p38: increases the interaction between MKP-1(WT) and p38
IL-1β [2]
  decrease of IL-1β, MKP-1 KO macrophages: 34%
  decrease of IL-1β, WT macrophages: 85%
MKP-1 [3]
  acetylation of MKP-1 in liver: increases acetylation of MKP-1 in vivo
WT mice
  mortality after LPS, dose response to TSA: decreases mortality after LPS in a dose-responsive manner
MKP-1 [4]
  MKP-1 expression: increases the expression of MKP-1 levels
NOS2 [5]
  LPS-induced NOS2 expression, control vs MKP-1 siRNA cells: decreases LPS-induced NOS2 expression in control cells, but not in cells with decreased MKP-1
Mouse liver; livers 2 h after LPS
  LPS-induced leukocyte infiltration / inflammation in liver: decreases LPS-induced inflammation
Mouse liver; livers 2 d after LPS
  LPS-induced hepatocyte edema and necrosis: limits LPS-induced hepatocyte edema and necrosis
IL-1β [6]
  decrease of serum IL-1β, MKP-1−/− mice: 21%
MKP-1 KO mice
  mortality after LPS, effect of TSA, MKP-1 KO mice: minimal and insignificant effect on mortality; also recorded: small protective effect on MKP-1^−/− mouse mortality
ERK1/2
  LPS-induced phosphorylation of ERK1/2: decreases
COX-2 and CXCL2
  COX-2 expression: slightly increases
  CXCL2 expression: slightly increases
p38 [7]
  phospho-p38 levels, heterozygous vs MKP-1 KO MEFs: decreases phospho-p38 levels in heterozygous cells, but not in MKP-1 KO cells
p38 [8]
  phospho-p38, WT vs MKP-1−/− primary macrophages: only suppresses phospho-p38 in macrophages from WT mice, not in macrophages from MKP-1^−/− mice
phospho-ERK1
  removal of phosphate from recombinant phospho-ERK1 by MKP-1: removes more phosphate from recombinant phospho-ERK1 than MKP-1 from control cells
